In ChEMBL document CHEMBL2177069, “Novel peptidomimetic compounds containing redox active chalcogens and quinones as potential anticancer agents” (Eur J Med Chem, 2012):
Active and inactive are the calls of the source. The calls are words filed in the database; no cut-off is given here.

Tests used:
HUVEC [1] = assay: Cytotoxicity against human HUVEC cells after 24 hrs by MTT assay; assay type: cell-based
Method in brief: (§1)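 MTT assay. Cells were seeded at 50,000 cells/mL in medium with 10% fetal calf serum and grown for two days at 37 °C, 10% CO2. Serial dilutions of compound were then added for 24 h. MTT was added (final 0.5 mg/mL) for 2 h, and the formazan was pelleted, washed, dissolved in isopropanol with 0.4% HCl and read at 590 nm. IC50 is the concentration giving 50% of untreated-control absorbance, taken from dose-response curves; mean of two parallel experiments.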

A498 = assay: Cytotoxicity against human A498 cells after 24 hrs by MTT assay; assay type: functional, cell-based; conditions: A498, 24 h; method in brief: as §1
A-431 [2] = assay: Cytotoxicity against human A431 cells after 24 hrs by MTT assay; assay type: functional, cell-based; conditions: A-431, 24 h; method in brief: as §1
MCF7 [3] = assay: Cytotoxicity against human MCF7 cells after 24 hrs by MTT assay; assay type: functional, cell-based; conditions: MCF7, 24 h; method in brief: as §1
[4] = Cytotoxicity against human PHF cells after 24 hrs by MTT assay; assay type: cell-based; method in brief: as §1
Saccharomyces cerevisiae [5] = assay: Growth inhibition of SOD1-deficient Saccharomyces cerevisiae YJR104C mutant at 20 ug/disc after 24 to 48 hrs by agar diffusion assay; assay type: functional; conditions: read-out: DIZ
Method in brief: (§2)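 S. cerevisiae deletion mutants or wild type grown on YPD, seeded into liquid agar medium at an optical density of 0.1. 6 mm paper discs soaked with methanolic compound solution were placed on the plates and incubated at 30 °C. Growth was checked after 1 and 2 days, and the inhibition zone diameter was recorded in mm.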

Saccharomyces cerevisiae [6] = assay: Growth inhibition of wild type Saccharomyces cerevisiae BY4741 at 20 ug/disc after 24 to 48 hrs by agar diffusion assay; assay type: functional; conditions: read-out: DIZ; method in brief: as §2
Saccharomyces cerevisiae [7] = assay: Growth inhibition of RCK1-deficient Saccharomyces cerevisiae YGL158W mutant at 20 ug/disc after 24 to 48 hrs by agar diffusion assay; assay type: functional; conditions: read-out: DIZ; method in brief: as §2
Saccharomyces cerevisiae [8] = assay: Growth inhibition of UFD2-deficient Saccharomyces cerevisiae YDL190C mutant at 20 ug/disc after 24 to 48 hrs by agar diffusion assay; assay type: functional; conditions: read-out: DIZ; method in brief: as §2
HUVEC [9] = assay: Induction of oxidative stress in human HUVEC cells assessed as increase in superoxide free radical production after 1 hr by DHE-based by fluorescence spectrophotometric analysis; assay type: cell-based
Method in brief: (§3)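 Cells were seeded at 10^5 per well and given graded compound concentrations for 1 h. They were then loaded with DHE or DCF probe for 30 min in the dark. Fluorescence was read immediately: DHE ex 540/em 600 nm; DCF ex 485/em 528 nm. Results were expressed as arbitrary units per 10^5 cells.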

Saccharomyces cerevisiae [10] = assay: Growth inhibition of WSC4-deficient Saccharomyces cerevisiae YHL028W mutant at 20 ug/disc 24 to 48 hrs by agar diffusion assay; assay type: functional; conditions: read-out: DIZ; method in brief: as §2
Saccharomyces cerevisiae [11] = assay: Growth inhibition of PST2-deficient Saccharomyces cerevisiae YDR032C mutant at 20 ug/disc 24 to 48 hrs by agar diffusion assay; assay type: functional; conditions: read-out: DIZ; method in brief: as §2
HUVEC [12] = assay: Induction of oxidative stress in human HUVEC cells assessed as increase in hydrogen peroxide free radical production after 1 hr by DCF-based fluorescence spectrophotometric analysis; assay type: cell-based; method in brief: as §3
Saccharomyces cerevisiae [13] = assay: Growth inhibition of GSH2-deficient Saccharomyces cerevisiae YOL049W mutant at 20 ug/disc after 24 to 48 hrs by agar diffusion assay; assay type: functional; conditions: read-out: DIZ; method in brief: as §2
MCF7 [14] = assay: Induction of oxidative stress in human MCF7 cells assessed as decrease in GSH level at 5 uM after 1 hr by DTNB assay relative to control; assay type: functional; set-up: scale not given: the % may be the effect or the level left
Method in brief: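 MCF-7 cells (10^6) were treated for 1 h at 37 °C, trypsinized, and washed twice with cold PBS. GSH was extracted with chilled 5% metaphosphoric acid at 4 °C for 2 h, then the lysate was centrifuged. Supernatant was mixed with 0.2 M sodium phosphate pH 8.0 and 0.04 mM DTNB for 10 min at room temperature. Absorbance was read at 412 nm against a reagent blank, and GSH was quantified from a standard curve.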

MCF7 [15] = assay: Induction of Cell cycle arrest in human MCF7 cells assessed as G0/1 phase cells at IC50 concentration after 24 hrs by PI-staining based flow cytometric analysis (reference value: 68%); assay type: functional
Method in brief: (§4)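 MCF-7 cells (10^6) were treated for 24 h, with methanol as the vehicle control. Cells were fixed in cold 70% methanol at 4 °C for one day, washed with PBS, and permeabilized with 0.1% saponin in PBS. They were stained with propidium iodide plus RNase for 30 min. DNA content was read by flow cytometry, giving percentages of cells per cell-cycle phase.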

MCF7 [16] = assay: Induction of Cell cycle arrest in human MCF7 cells assessed as S phase cells at IC50 concentration after 24 hrs by PI-staining based flow cytometric analysis (reference value: 19%); assay type: functional; method in brief: as §4
Saccharomyces cerevisiae [17] = assay: Growth inhibition of POS5-deficient Saccharomyces cerevisiae YPL188W mutant at 20 ug/disc after 24 to 48 hrs by agar diffusion assay; assay type: functional; conditions: read-out: DIZ; method in brief: as §2
MCF7 [18] = assay: Induction of Cell cycle arrest in human MCF7 cells assessed as G2/M phase cells at IC50 concentration after 24 hrs by PI-staining based flow cytometric analysis (reference value: 13%); assay type: functional; method in brief: as §4
A-431 [19] = assay: Induction of oxidative stress in human A431 cells assessed as increase in hydrogen peroxide free radical production after 1 hr by DCF-based fluorescence spectrophotometric analysis; assay type: functional, cell-based; method in brief: as §3
Saccharomyces cerevisiae [20] = assay: Growth inhibition of COX17-deficient Saccharomyces cerevisiae YLL009C mutant at 20 ug/disc after 24 to 48 hrs by agar diffusion assay; assay type: functional; conditions: read-out: DIZ; method in brief: as §2
Saccharomyces cerevisiae [21] = assay: Growth inhibition of SOD2-deficient Saccharomyces cerevisiae YHR008C mutant at 20 ug/disc 24 to 48 hrs by agar diffusion assay; assay type: functional; conditions: read-out: DIZ; method in brief: as §2
Saccharomyces cerevisiae [22] = assay: Growth inhibition of GTT2-deficient Saccharomyces cerevisiae YLL060C mutant at 20 ug/disc after 24 to 48 hrs by agar diffusion assay; assay type: functional; conditions: read-out: DIZ; method in brief: as §2
A-431 [23] = assay: Induction of oxidative stress in human A431 cells assessed as increase in superoxide free radical production after 1 hr by DHE-based by fluorescence spectrophotometric analysis; assay type: functional, cell-based; method in brief: as §3

Structure (SMILES)	IC50 (HUVEC [1])	IC50 (A498)	IC50 (A-431 [2])	IC50 (MCF7 [3])	IC50 [4]	zone of inhibition at 20 µg/disc (Saccharomyces cerevisiae [5])	zone of inhibition at 20 µg/disc (Saccharomyces cerevisiae [6])	zone of inhibition at 20 µg/disc (Saccharomyces cerevisiae [7])	zone of inhibition at 20 µg/disc (Saccharomyces cerevisiae [8])	Activity (HUVEC [9])	zone of inhibition at 20 µg/disc (Saccharomyces cerevisiae [10])	zone of inhibition at 20 µg/disc (Saccharomyces cerevisiae [11])	Activity (HUVEC [12])	zone of inhibition at 20 µg/disc (Saccharomyces cerevisiae [13])	zone of inhibition at 20 µg/disc (Saccharomyces cerevisiae [17])	zone of inhibition at 20 µg/disc (Saccharomyces cerevisiae [20])	zone of inhibition at 20 µg/disc (Saccharomyces cerevisiae [21])	zone of inhibition at 20 µg/disc (Saccharomyces cerevisiae [22])	further results
CC(C)(C)NC(=O)C(C[Se]c1ccccc1)OC(=O)c1ccc(-c2c3nc(c(-c4ccccc4)c4ccc([nH]4)c(-c4ccccc4)c4nc(c(-c5ccccc5)c5ccc2[nH]5)C=C4)C=C3)cc1 (centres undefined)	> 100 µM	> 100 µM	> 100 µM	> 100 µM	> 100 µM	–	–	–	–	–	–	–	–	–	–	–	–	–	–
CC1=C([Se]CC(OC(=O)[C@@H](CSSC(C)(C)C)NC(=O)OC(C)(C)C)C(=O)NC(C)(C)C)C(=O)c2ccccc2C1=O (some centres undefined)	2 µM	5 µM	2 µM	3 µM	4 µM	21 mm	0 mm	14 mm	0 mm	Non-toxic	20 mm	11 mm	Non-toxic	14 mm	11 mm	14 mm	18 mm	20 mm	Activity (MCF7 [14]): 46%; Activity (MCF7 [15]): 95%; Activity (MCF7 [16]): 3.9%; Activity (MCF7 [18]): 1.6%; Activity (A-431 [19]): Active
CC1=C(SCCC(=O)OC(C[Se]c2ccccc2)C(=O)NCCCCCC(=O)OCc2ccccc2)C(=O)c2ccccc2C1=O (centres undefined)	23 µM	> 100 µM	> 100 µM	10 µM	50 µM	18 mm	0 mm	0 mm	0 mm	–	12 mm	12 mm	–	0 mm	0 mm	0 mm	13 mm	0 mm	–
CC1=C(SCCC(=O)OC(C[Se]c2ccccc2)C(=O)NC(C)(C)C)C(=O)c2ccccc2C1=O (centres undefined)	34 µM	> 100 µM	7 µM	14 µM	26 µM	15 mm	0 mm	9 mm	0 mm	–	11 mm	12 mm	–	9 mm	9 mm	0 mm	12 mm	12 mm	–
CC1=C(SCCC(=O)OC(CC[Se]c2ccccc2)C(=O)NC(C)(C)C)C(=O)c2ccccc2C1=O (centres undefined)	13 µM	> 100 µM	> 100 µM	26 µM	11 µM	10 mm	0 mm	0 mm	10 mm	Non-toxic	11 mm	12 mm	Non-toxic	0 mm	0 mm	10 mm	0 mm	0 mm	Activity (A-431 [23]): Active
CC1=C([Se]CC(OC(=O)c2ccc(-c3c4nc(c(-c5ccccc5)c5ccc([nH]5)c(-c5ccccc5)c5nc(c(-c6ccccc6)c6ccc3[nH]6)C=C5)C=C4)cc2)C(=O)NC(C)(C)C)C(=O)c2ccccc2C1=O (centres undefined)	> 100 µM	> 100 µM	> 100 µM	> 100 µM	> 100 µM	–	–	–	–	–	–	–	–	–	–	–	–	–	–
CC(C)(C)NC(=O)COC(=O)c1ccc(-c2c3nc(c(-c4ccccc4)c4ccc([nH]4)c(-c4ccccc4)c4nc(c(-c5ccccc5)c5ccc2[nH]5)C=C4)C=C3)cc1	> 100 µM	> 100 µM	> 100 µM	> 100 µM	> 100 µM	–	–	–	–	–	–	–	–	–	–	–	–	–	–
CC1=C(SCCC(=O)OC(C[Se]C2=C(C)C(=O)c3ccccc3C2=O)C(=O)NC(C)(C)C)C(=O)c2ccccc2C1=O (centres undefined)	1 µM	3 µM	1 µM	3 µM	–	–	–	–	–	–	–	–	–	–	–	–	–	–	–
CC1=C([Se]CC(OC(=O)CNC(=O)OC(C)(C)C)C(=O)NCCCCCC(=O)OCc2ccccc2)C(=O)c2ccccc2C1=O (centres undefined)	36 µM	7 µM	5 µM	4 µM	6 µM	20 mm	0 mm	0 mm	0 mm	–	14 mm	11 mm	–	0 mm	0 mm	0 mm	25 mm	18 mm	Activity (MCF7 [14]): 76%
CC1=C(SCCC(=O)OC(CC[Se]c2ccccc2)C(=O)NCCCCCC(=O)OCc2ccccc2)C(=O)c2ccccc2C1=O (centres undefined)	17 µM	> 100 µM	> 100 µM	19 µM	21 µM	13 mm	0 mm	0 mm	0 mm	Non-toxic	11 mm	11 mm	Non-toxic	0 mm	0 mm	0 mm	12 mm	17 mm	Activity (A-431 [19]): Active
